The list is not random: actives were taken first. Their share in the collection is about 3.1%.
Calb FLC: C. albicans growth modulation with fluconazole | C. albicans CaCi-2 (fluconazole-resistant clinical isolate) + fluconazole, Alamar Blue growth, 48 h | growth inhibition, % (no concentration beside the values) | 300,000 tested, 0.57% active | AID 1979;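 active = growth inhibition above about 58% in most replicates, limit read from the data, passing the limit was not always enough; inconclusive = exactly half the replicates above a set limit; inactive = most replicates below a set limit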;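 note: all wells also contain fluconazole at 8 µg/ml as a sub-toxic cotreatment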
TAG inh: reduces triacylglycerol accumulation in H9c2 cells; Nile Red lipid (TAG) fluorescence; cells loaded with 200 µM oleic acid; 230,000 tested, 0.66% active; inhibition, % at 12.5 µM;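 active = pattern-corrected inhibition of lipid staining of at least 50% with the nuclear-stain viability signal not falling by more than 50%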
A1 inh: inhibitors of the anti-apoptotic protein A1, read as caspase activation | MEF A1-2A-BIM cells, Caspase-Glo 3/7 luminescence, 3 h; percent of clofoctol response, vehicle zero | caspase activation, % (no concentration beside the values) | 330,000 tested, 0.066% active;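 active = over half of replicate activation scores above 10%, or exactly half above 10 with the replicate mean above 10; inconclusive = replicate mean below 10 yet half the replicates above 10; inactive = over half of replicates below 10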
CSC inhib: cancer stem cell inhibition | cancer stem cell-like cells viability, luminescence | inhibition, % at 7.5 µM | 300,000 tested, 1.1% active | AID 2717; in the data active = inhibition above about 75%; inconclusive = no clear call, values can overlap the other calls; tested in HMLE shEcad cells
T cruzi repl: T. cruzi replication inhibition; T. cruzi beta-gal in NIH3T3, luminescence, 90 h; inhibition, % (test concentration not listed); 300,000 tested, 1.4% active;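 active = mean inhibition across valid replicates above about 55%, limit read from the data; inconclusive = mean below that limit but half or more replicates reach it; inactive = mean below it, under half of replicates reach it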;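 note: signal also drops with host cell toxicity which is not excluded here; higher percent means less beta-gal luminescence so fewer parasites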
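assay system = mouse NIH/3T3 fibroblasts infected with β-gal-expressing T. cruzi Tulahuen C4 | input = 5,000 NIH/3T3 host cells per well | buffer or medium = DMEM plus 2% FBS | timing = 3 h host attachment, then at least 90 h co-culture | measured by = GalScreen luminescence, 60 min | evaluation = luminescence reflecting intracellular parasite burden, expressed as percent inhibition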
Beta apoptosis: blocks beta cell apoptosis. INS-1E cytokine-induced death, ATP luminescence, 48 h; percent of positive-control rescue, neutral wells zero. protection from apoptosis, % (concentration not given with the values). 300,000 tested, 0.8% active. AID 435005;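 active = Every replicate reaches about 75%, or at least half do and their mean reaches it too, limit read from the data; inconclusive = At least half of replicates reach the limit but their mean does not; inactive = Under half of replicates reach the limit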;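 note: higher means more ATP so stronger rescue from cytokine killing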
Each line names hits and unclear results; the compound was inactive in the other large screens.

CCOC(=O)Cc1ccc(Nc2nc(NC)nc3ccsc23)cc1	none (no result: Calb FLC, A1 inh, CSC inhib, T cruzi repl, Beta apoptosis)
CCc1ccc(/C=N/Nc2ncnc3nc[nH]c23)cc1	none
CCC(=O)NC(c1cccs1)c1cc(Cl)c2cccnc2c1O (stereo unspecified)	Calb FLC 99, CSC inhib 119, T cruzi repl 59, Beta apoptosis 99
CCOc1ccc(N=Cc2c(C)[nH]n(-c3nc4ccccc4[nH]3)c2=O)cc1	CSC inhib 118, Beta apoptosis 114
OC(CN1CCCCC1)Cn1c2ccc(Cl)cc2c2cc(Cl)ccc21 (stereo unspecified)	CSC inhib inconclusive, T cruzi repl 81.9 (no result: TAG inh, Beta apoptosis)
CCCCn1c(NS(=O)(=O)c2ccccc2)c(S(=O)(=O)c2ccc(C)cc2)c2nc3ccccc3nc21	A1 inh inconclusive, Beta apoptosis 86 (no result: TAG inh)
CCCCCCN(C(=O)CCCCCN1C(=O)NC(c2ccc(-c3ccccc3)cc2)C(C(=O)OCc2ccccc2)=C1C)C(C(=O)NCCCC)c1ccc(OCC(=O)OC)cc1 (stereo unspecified)	none (no result: TAG inh)
O=C(Nc1ccc(Cl)cc1)Nc1csc([N+](=O)[O-])c1	Beta apoptosis 80.5
NNC(=O)c1cccc(Cn2cc(Br)c([N+](=O)[O-])n2)c1	none
CN(C)S(=O)(=O)c1cccc(NC(=S)N/N=C/c2cc(Br)ccc2O)c1	Calb FLC 81.0, CSC inhib 76.8, T cruzi repl 57.1, Beta apoptosis 94.0
COC(=O)c1ccc(/C=C/c2c(-c3ccc(OC)cc3)oc3ccccc23)cc1	CSC inhib 108.8
CC(=O)Nc1nc(-c2ccc(Cl)cc2)nc(C)c1C(C)=O	none
Cc1oc(-c2ccccc2Cl)nc1CS(=O)CC(=O)NC1CC1 (stereo unspecified)	none (no result: TAG inh)
CN(CC(=O)Nc1cccc(F)c1)C(=O)c1cn(-c2ccccc2)nc1-c1ccc(Cl)cc1	CSC inhib 102 (no result: Calb FLC, T cruzi repl)
O=C(CCCn1cnc([N+](=O)[O-])n1)Nc1ccc(Cl)cc1Cl	T cruzi repl 58.5 (no result: TAG inh)
CN(CCCNC(=O)CCC(=O)N1CCOc2ccccc21)Cc1ccccc1	none
Cc1ccc(OCCCCN(C)Cc2ccccc2)c(Br)c1	CSC inhib 94
C=CCc1c(C)c(C#N)c2nc3ccccc3n2c1NCCN(C)C	Calb FLC 91
C[C@@H]1CN([C@@H](C)CO)S(=O)(=O)c2ccc(Br)cc2O[C@@H]1CN(C)S(=O)(=O)c1cn(C)cn1	none (no result: Calb FLC, A1 inh, CSC inhib, T cruzi repl, Beta apoptosis)
CO/N=C/C(=N\Nc1ccc(C)cc1)C(=O)c1ccc(OC)cc1	TAG inh 60.3
CCOc1ccc(CNc2ccc(CNc3ncn[nH]3)cc2)cc1	Calb FLC 102
O=C1CCC(C(=O)N2CCN(c3cnccn3)CC2)CN1CCc1ccc(Cl)cc1 (stereo unspecified)	none (no result: A1 inh, CSC inhib, Beta apoptosis)
CCN(CC)S(=O)(=O)c1cccc(C(=O)NNC(=O)C2=NN(c3ccccc3)C(=O)CC2)c1	none (no result: TAG inh)
CCN1/C(=C/C(C)=O)Sc2ccc(OC)cc21	none
CCOc1ccc(OCCOCCN2CCc3ccccc3C2)cc1	T cruzi repl 77.0 (no result: TAG inh)
Cc1cc(N2CCN(C)CC2)ccc1NC(=O)c1c2c(nc3ccccc13)CCN(Cc1ccccc1)C2	T cruzi repl 58, Beta apoptosis 99
Cc1ccc(OCC(=O)N2CCN(c3nnc(-c4ccc(C)cc4)c4ccccc34)CC2)cc1	T cruzi repl 61 (no result: TAG inh, A1 inh, CSC inhib)
O=C(CSc1nc2ccccc2s1)c1ccc(O)cc1O	none (no result: TAG inh)
CCOC(=O)/C=C1\NC2(CCCCC2)Cc2cc(OC)c(OC)cc21	T cruzi repl 60 (no result: TAG inh)
COc1ccc2nc(C)cc(Nc3ccc(N4CCN(C)CC4)cc3)c2c1	none (no result: TAG inh)
CC(=O)Nc1ccc(S(=O)(=O)Nc2c(NC3CCCCC3)c3ccccc3oc2=O)cc1	none (no result: TAG inh, Beta apoptosis)
Cc1cc(=O)oc2cc(OCC(=O)Nc3ccccc3C(=O)O)ccc12	none (no result: TAG inh)
O=C(CNC1CCN(Cc2ccccc2)CC1)Nc1ccc(S(=O)(=O)N2CCCCC2)cc1	T cruzi repl 55
CN(C)CC(O)COc1cc2ccccc2cc1C(=O)N1CCCCC1 (stereo unspecified)	Calb FLC 103 (no result: Beta apoptosis)
CC(=O)CSc1ccc(-c2nc3ccccc3[nH]2)cn1	Beta apoptosis 79 (no result: TAG inh)
Cc1ncc(CN2CCCC(C(=O)Nc3ccc(-c4cccc(F)c4)cc3)C2)s1 (stereo unspecified)	CSC inhib 101
NS(=O)(=O)c1ccc(NC(=S)NCc2ccc3c(c2)OCO3)cc1	none
FC(F)Sc1ccc(-n2cc(-c3ccccc3)[n+]3c2CCC3)cc1	none (no result: TAG inh, CSC inhib)
O=C(c1c[nH]c(C(=O)N2CCN(c3ccccc3F)CC2)c1)c1cccc(Cl)c1Cl	T cruzi repl 60.3 (no result: A1 inh, CSC inhib, Beta apoptosis)
C(=N\Nc1ncnc2sc3c(c12)CCC3)/c1ccncc1	none
O=C(C1COc2ccccc2O1)N1CCN(c2nc3c(F)cc(F)cc3s2)CC1 (stereo unspecified)	none
O=C(O)CC(c1ccc(Br)cc1)N1Cc2ccccc2C1=O (stereo unspecified)	none (no result: TAG inh)
COc1ccc(OC)c(C2C(C(=O)c3ccccc3)=C(C)Nc3nc4ccccc4n32)c1 (stereo unspecified)	T cruzi repl 69 (no result: Beta apoptosis)
CCN(CC)c1ccc(/C=C(\C#N)c2ccccn2)cc1	CSC inhib 78 (no result: TAG inh)
CC(CNC(=O)CCS(=O)(=O)c1cc2c(cc1Cl)NC(=O)CO2)c1ccccc1 (stereo unspecified)	none
CNC[C@H](Cc1ccccc1)NC[C@@H](Cc1cccc2ccccc12)NCCc1ccc(C)cc1	Calb FLC 110.5, TAG inh 138.1, CSC inhib 108.1, Beta apoptosis 106.8
CC(=O)c1c(C)[nH]c(C(=O)CN2CCN(S(=O)(=O)c3ccccc3)CC2)c1C	Beta apoptosis inconclusive (no result: Calb FLC, CSC inhib, T cruzi repl)
C=CCN(C(=O)c1csnn1)C(C(=O)NC1CCCC1)c1ccc(OC)cc1 (stereo unspecified)	none (no result: TAG inh)
CCn1c(SCC(=O)Nc2ccc(OC)cc2)nc2nc3c(cc2c1=O)CCCC3	Beta apoptosis 145.6
O=C1OCC2=C1C(c1ccc(F)cc1)c1cc3c(cc1N2)OCO3 (stereo unspecified)	none (no result: Calb FLC, A1 inh, CSC inhib, T cruzi repl, Beta apoptosis)
C/C(Cn1nnc([N+](=O)[O-])n1)=N\NC(=O)c1ccccc1Cl	T cruzi repl 56, Beta apoptosis 80 (no result: TAG inh)
CC(NC(=O)c1cccc(OC2CCN(C3CCN(C)CC3)CC2)c1)c1ccccc1 (stereo unspecified)	none (no result: TAG inh)
Clc1ccc(NNc2ccnc3cc(Cl)ccc23)cc1	none
COc1ccccc1CNS(=O)(=O)c1c(C(=O)N2CCCCC2)c(C)n(C)c1C	none (no result: TAG inh, Beta apoptosis)
Cc1cc(C)c(OCCCCN(C)C)c(Br)c1	T cruzi repl 70
CC1=C(C(=O)Nc2ccc([N+](=O)[O-])cc2)C(c2cccc(C(F)(F)F)c2)NC(=S)N1c1ccccc1 (stereo unspecified)	T cruzi repl 57
CCN1/C(=C/c2cccc[n+]2C)Sc2ccc(OC)cc21	Calb FLC 99, T cruzi repl 70, Beta apoptosis 105 (no result: TAG inh)
C#CCOCCOCCOCCNc1nc(N2CCOCC2)nc(N2CCN(C(=O)CCCCCCCCCCNC(=O)[C@H]([C@@H](C)CC)n3cc(CCCCN=C(N)N)nn3)CC2)n1	none (no result: Calb FLC, T cruzi repl)
c1ccc(-c2oc3ncnc(NCCCn4ccnc4)c3c2-c2ccccc2)cc1	none (no result: TAG inh, Beta apoptosis)
CC1(C)C[C@H](O)[C@]2(CO)[C@H](O)C[C@]3(C)C(=CCC4[C@@]5(C)CC[C@H](O)C(C)(C)C5CC[C@]43C)[C@@H]2C1 (stereo partly specified)	A1 inh 14, CSC inhib inconclusive (no result: Calb FLC, T cruzi repl)

Assay outcomes: PubChem, several laboratories
